Reference: article PMC6072596 (Molecular cancer therapeutics, 2018)
“And” between values parts separate entries of the source, which are not always exact repeats. Equal values may be shown once.

Legend:
human glioma T98G cells = experiment: Radiosurvival colony-forming ability; format: cell-based; conditions: compared with KU-60019
How it was run: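 T98G human glioma cells came from ATCC and grew in DMEM with 10% FBS and penicillin-streptomycin at 37°C, 5% CO2. Cultures were kept no longer than 2 months and tested mycoplasma-negative. Radiosensitization was scored as colony-forming ability after irradiation, with a reference ATM inhibitor run alongside.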

[1] = tested on: ATM targets including p53-S15, KAP1-S824, and ATM auto-phosphorylation at S1981; experiment: Western blotting of ATM target phosphorylation; format: cell-based; conditions: western blot
How it was run: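 Mouse GL261 cells were irradiated (5 Gy) or not and exposed to test compound 0.3, 1 or 3 µM, or KU-60019 3 µM as reference ATM inhibitor, or neither. Extracts were western blotted for p-p53 S15 and p-KAP1 S824, with GAPDH or KAP1 as loading controls, using Dylight-800 anti-rabbit and Alexa Fluor-680 anti-mouse secondaries.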

GL261 orthotopic glioma = experiment: Syngeneic orthotopic mouse glioma model GL261/C57bl6, survival with radiation; format: in vivo
pS1981ATM = pS1981ATM (Homo sapiens, UniProt Q13315); experiment: ATM cell assay; format: cell-based; conditions: read-out: pS1981ATM IC50 (ATM cell IC50)
pS1981ATM, sequence (Q13315 whole entry): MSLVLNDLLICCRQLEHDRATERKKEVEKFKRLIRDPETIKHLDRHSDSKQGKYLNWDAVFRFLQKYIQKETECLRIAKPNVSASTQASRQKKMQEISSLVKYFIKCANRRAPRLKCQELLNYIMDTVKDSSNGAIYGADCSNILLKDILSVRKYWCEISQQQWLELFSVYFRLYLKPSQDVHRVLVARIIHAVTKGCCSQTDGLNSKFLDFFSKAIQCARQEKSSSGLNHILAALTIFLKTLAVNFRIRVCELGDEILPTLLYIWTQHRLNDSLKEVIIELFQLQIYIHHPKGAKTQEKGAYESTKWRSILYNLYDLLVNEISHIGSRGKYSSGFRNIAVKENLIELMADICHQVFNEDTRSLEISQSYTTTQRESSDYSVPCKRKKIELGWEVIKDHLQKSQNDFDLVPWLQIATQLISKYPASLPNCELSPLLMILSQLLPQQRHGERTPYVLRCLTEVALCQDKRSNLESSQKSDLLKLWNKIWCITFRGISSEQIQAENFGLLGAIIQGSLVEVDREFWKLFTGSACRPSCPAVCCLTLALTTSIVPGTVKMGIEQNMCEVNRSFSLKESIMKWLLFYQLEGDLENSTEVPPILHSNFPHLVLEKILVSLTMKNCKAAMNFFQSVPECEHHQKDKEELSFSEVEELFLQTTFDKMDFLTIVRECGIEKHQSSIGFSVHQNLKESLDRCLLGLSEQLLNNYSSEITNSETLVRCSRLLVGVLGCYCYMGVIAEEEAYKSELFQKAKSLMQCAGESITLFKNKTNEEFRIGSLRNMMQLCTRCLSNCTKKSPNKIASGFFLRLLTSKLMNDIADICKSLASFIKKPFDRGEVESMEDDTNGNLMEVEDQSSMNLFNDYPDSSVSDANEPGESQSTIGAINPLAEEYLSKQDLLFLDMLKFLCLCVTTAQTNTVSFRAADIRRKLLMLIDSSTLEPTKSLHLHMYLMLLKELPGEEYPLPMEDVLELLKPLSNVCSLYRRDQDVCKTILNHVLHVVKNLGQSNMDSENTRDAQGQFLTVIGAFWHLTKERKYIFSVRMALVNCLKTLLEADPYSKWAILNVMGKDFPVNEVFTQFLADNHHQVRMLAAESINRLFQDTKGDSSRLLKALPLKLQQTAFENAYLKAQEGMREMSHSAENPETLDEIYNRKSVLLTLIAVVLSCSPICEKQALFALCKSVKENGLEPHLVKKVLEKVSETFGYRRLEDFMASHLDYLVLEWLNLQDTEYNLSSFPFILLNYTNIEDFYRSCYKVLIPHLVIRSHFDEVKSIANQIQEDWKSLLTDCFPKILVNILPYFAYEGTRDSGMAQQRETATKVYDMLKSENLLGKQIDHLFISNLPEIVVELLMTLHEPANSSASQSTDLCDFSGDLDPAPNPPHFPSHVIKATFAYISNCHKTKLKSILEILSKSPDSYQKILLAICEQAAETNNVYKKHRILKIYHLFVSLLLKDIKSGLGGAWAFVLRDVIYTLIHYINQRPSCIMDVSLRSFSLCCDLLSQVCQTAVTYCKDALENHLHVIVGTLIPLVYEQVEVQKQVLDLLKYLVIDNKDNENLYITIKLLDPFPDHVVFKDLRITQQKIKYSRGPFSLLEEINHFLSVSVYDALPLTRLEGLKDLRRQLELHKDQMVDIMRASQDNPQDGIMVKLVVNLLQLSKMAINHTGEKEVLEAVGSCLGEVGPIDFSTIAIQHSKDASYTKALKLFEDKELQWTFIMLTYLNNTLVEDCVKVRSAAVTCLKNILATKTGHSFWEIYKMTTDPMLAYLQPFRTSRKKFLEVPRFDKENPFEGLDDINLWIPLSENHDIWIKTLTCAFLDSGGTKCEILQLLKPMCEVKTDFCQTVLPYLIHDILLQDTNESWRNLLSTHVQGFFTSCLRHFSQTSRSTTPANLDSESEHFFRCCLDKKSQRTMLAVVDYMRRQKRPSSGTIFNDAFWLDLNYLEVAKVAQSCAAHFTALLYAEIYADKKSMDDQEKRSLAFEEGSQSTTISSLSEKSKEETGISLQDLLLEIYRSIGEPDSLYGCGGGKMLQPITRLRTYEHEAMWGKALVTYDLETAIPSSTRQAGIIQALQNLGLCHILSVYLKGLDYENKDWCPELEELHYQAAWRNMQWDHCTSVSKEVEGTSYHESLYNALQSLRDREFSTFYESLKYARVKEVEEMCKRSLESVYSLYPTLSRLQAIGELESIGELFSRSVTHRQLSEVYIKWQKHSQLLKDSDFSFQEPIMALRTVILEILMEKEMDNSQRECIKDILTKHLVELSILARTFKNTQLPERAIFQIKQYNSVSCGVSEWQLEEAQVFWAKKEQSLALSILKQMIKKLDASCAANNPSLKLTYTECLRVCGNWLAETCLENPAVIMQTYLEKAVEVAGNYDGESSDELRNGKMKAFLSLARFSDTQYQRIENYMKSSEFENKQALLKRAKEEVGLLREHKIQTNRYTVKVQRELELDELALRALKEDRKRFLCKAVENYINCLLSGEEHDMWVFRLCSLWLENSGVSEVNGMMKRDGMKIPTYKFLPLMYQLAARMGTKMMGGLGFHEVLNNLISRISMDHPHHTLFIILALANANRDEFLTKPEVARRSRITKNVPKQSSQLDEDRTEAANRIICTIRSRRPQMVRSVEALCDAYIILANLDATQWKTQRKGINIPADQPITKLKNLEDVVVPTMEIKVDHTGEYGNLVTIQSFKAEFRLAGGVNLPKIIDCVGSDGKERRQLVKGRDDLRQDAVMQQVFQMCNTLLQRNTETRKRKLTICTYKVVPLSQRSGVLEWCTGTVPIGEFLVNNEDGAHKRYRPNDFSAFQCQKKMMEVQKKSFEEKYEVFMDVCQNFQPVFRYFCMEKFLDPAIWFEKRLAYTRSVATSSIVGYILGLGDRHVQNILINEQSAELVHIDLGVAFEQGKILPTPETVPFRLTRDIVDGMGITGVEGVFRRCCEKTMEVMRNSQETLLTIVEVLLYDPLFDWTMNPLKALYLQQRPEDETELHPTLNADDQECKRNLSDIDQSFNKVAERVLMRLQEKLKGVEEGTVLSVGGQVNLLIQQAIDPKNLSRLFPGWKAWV

ATR = ATR (Homo sapiens, UniProt Q13535); experiment: Kinase selectivity, biochemical PIKK enzyme activity: ATR
[2] = Mouse oral exposure: plasma and brain; format: in vivo; conditions: from Kpuu of Table 1
Cell permeability = format: in vitro ADME
[3] = tested on: human glioma cell lines LN18, U1242, T98G, DBTRG, U87MG; experiment: Radiosurvival of human glioma cell line panel with AZ32; format: cell-based; conditions: LN18, U1242, T98G (mutant p53), U87MG (wild-type p53)
[4] = tested on: pp53 (S15), pKAP1 (S824) in mouse glioma GL261 cells; experiment: Western blotting of DDR in GL261 cells; format: cell-based; conditions: 5 Gy, AZ32 0.3, 1 or 3 µM
How it was run: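 Mouse GL261 glioma cells, grown in DMEM with 10% FBS, got 5 Gy or no irradiation plus test compound (0.3, 1 or 3 µM), reference ATM inhibitor (3 µM) or neither. Extracts were western blotted for p-p53 Ser15 and p-KAP1 Ser824, with GAPDH or KAP1 as loading controls. Detection used Dylight-800 anti-rabbit and Alexa Fluor-680 anti-mouse secondaries.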

mouse GL261 cells = experiment: Radiosurvival colony-forming assay, GL261; format: cell-based; conditions: AZ32 3 µM, 2 and 4 Gy
How it was run: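 Clonogenic radiosurvival in mouse GL261 cells grown in DMEM with 10% FBS. Cells were diluted and plated, exposed to test compound 3 µM or not, and irradiated at 0, 2 or 4 Gy. After about 2 weeks, colonies were stained with crystal violet and those of more than 50 cells were counted.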

[5] = tested on: intracranial NCI-H2228 (BM) tumors; experiment: NCI-H2228 non-small cell lung cancer brain metastasis model, survival; format: in vivo, mouse; conditions: nude mice, AZ32 50 mg/kg BID
How it was run: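 Luciferase-expressing NCI-H2228 lung cancer cells, grown in DMEM with 10% FBS, were implanted in the brains of nude mice. Mice were randomized to vehicle, radiation alone, test compound 50 mg/kg BID alone, or test compound plus radiation. Tumours were tracked by bioluminescence imaging and survival was followed.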

[6] = Tolerability of AZ32 plus head irradiation in mice; format: in vivo; conditions: C57bl6 mice, AZ32 and 2×5 Gy conformal SARRP
U87/shp53 cells [7] = experiment: Radiosensitization of U87/shp53 versus parental U87/puro cells; format: cell-based, human; conditions: AZ32 3 µM
U87/shp53 cells [8] = experiment: Live cell imaging of aberrant mitoses in U87/shp53 versus parental cells; format: cell-based, human; conditions: AZ32 3 µM, 5 Gy, time-lapse 16 hrs
How it was run: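 U87 cells expressing H2B-mCherry and EGFP-Centrin2 were transduced with shp53 pLKO.1 puro or pBabe-puro, puromycin-selected and FACS-sorted mCherry+/EGFP+. They were grown 48–72 hr on glass-bottom dishes, given test compound 3 µM before 5 Gy, then imaged by spinning-disk confocal every 7 min from 2 hr post-IR for 16 hr. Aberrant mitoses were scored visually from chromatin and/or centrosome morphology.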

[9] = tested on: human HCT116 colon carcinoma cells; experiment: Aberrant mitoses in isogenic HCT116 cells; format: cell-based; conditions: HCT116 p53−/− cells
[10] = tested on: human HCT116 colon carcinoma cells; experiment: CFA radiosurvival of isogenic HCT116 cells; format: cell-based; conditions: HCT116 p53+/+ cells versus mutant p53 cells
mouse GL261 glioma cells = experiment: Mitotic catastrophe triple staining; format: cell-based; conditions: 24 hr
How it was run: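 GL261 cells on chamber slides (DMEM, 10% FBS, 37°C, 5% CO2) were treated with test compound 3 µM and/or 2 Gy, or left untreated. Fixed at 24 hr and immunostained for γ-H2AX, p-(S10)-histone H3 and cleaved caspase 3, with DAPI counterstain; confocal imaging. Triple-positive cells were counted as mitotic catastrophe and expressed as a fraction of all cells.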

COCc1ccc(-c2ccc3ncc(C(N)=O)c(N[C@H](C)C4CCOCC4)c3c2)cn1 [AZ31, 6-[6-(methoxymethyl)-3-pyridinyl]-4-([(1R)-1-(tetrahydro-2H-pyran-4-yl)ethyl]amino)-3-quinolinecarboxamide]
Radiosensitization by colony-forming ability (human glioma T98G cells): radiosensitized cells to a similar extent as KU-60019
Block of phosphorylation of ATM targets ([1]; p53-S15, KAP1-S824, ATM S1981): effectively blocked phosphorylation
Potency compared to KU-60019 in blocking ATM target phosphorylation ([1]; lanes 2–6): at least 10 fold
Radiosensitization of GL261 tumors (GL261 orthotopic glioma; administered orally, prolonged low radiation dose treatment schedule): unable to significantly radiosensitize tumors

CNC(=O)c1ccc(-c2cnc3cnc(-c4ccccc4)cn23)cc1 [AZ32]
IC50 (pS1981ATM): 310 nM
Selectivity over ATR (ATR): adequate selectivity over ATR
Enhancement of BBB penetration over AZ31 [2]: 8.7 fold
Cell permeability (Cell permeability): high cell permeability
Survival versus radiation alone (GL261 orthotopic glioma; AZ32 200 mg/kg p.o. QD, whole-head 137-Cs irradiation 4×2.5 Gy): significantly (p = 0.019) prolonged the survival
Radiosensitization of human glioma cell line panel [3]: all radiosensitized in vitro
Block of phosphorylation of p53 and KAP-1 after radiation [4]: blocked the phosphorylation of p53 and KAP-1 after radiation
Radiosensitization in radiosurvival colony-forming assay (mouse GL261 cells): became more radiosensitive
Survival of mice, AZ32 in combination with radiation [5]: survived much longer than mice in the radiation alone or AZ32 alone groups
Radiation toxicity [6]: did not notice any radiation toxicity
Sensitivity of U87/shp53 cells to AZ32 radiosensitization relative to parental cells (U87/shp53 cells [7]): 2–4 fold
Aberrant mitoses in shp53 cells relative to parental cells (U87/shp53 cells [8]): 4.2 fold and ~ 4 fold
Aberrant mitoses and polyploidy cells on addition of AZ32 before IR [9]: almost a doubling of aberrant mitoses and polyploidy cells
Sensitivity to AZ32 and radiation by CFA [10]: more sensitive to AZ32 and radiation compared to mutant p53 cells
Triple+ cells (mitotic catastrophe) of all cells (mouse GL261 glioma cells; AZ32 3 µM and radiation 2 Gy): 4%
Mitotic catastrophe in AZ32+IR over IR alone (mouse GL261 glioma cells; AZ32 3 µM, 2 Gy): 4 fold

C[C@@H]1CN(CC(=O)Nc2ccc3c(c2)Cc2cccc(-c4cc(=O)cc(N5CCOCC5)o4)c2S3)C[C@H](C)O1 [KU-60019, reference compound]
Radiosensitization of GL261 tumors (GL261 orthotopic glioma; administered intra-tumorally by CED immediately prior to radiation): radiosensitized by KU-60019 (p = 0.0001)
